Experimental data: ChEMBL document CHEMBL1122142, “Synthesis and antiinflammatory activity of hexahydrothiopyrano[4,3-c]pyrazoles and related analogues” (J Med Chem, 1982)

What was measured:
Mus musculus [1] = experiment: Carrageenan-induced edema was determined value for oral administration; type: functional; details: read-out: ID50 (the source's name)
In short: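 Adult male Sprague-Dawley (CD) rats, 160–200 g. Single dose in 1% CMC given 2 h before footpad injection of 0.05 mL 1% carrageenin in pyrogen-free saline. Paws removed and weighed at 3 h, with the contralateral paw as control. ID50 is the dose giving 50% edema inhibition.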

Mus musculus [2] = experiment: Inhibition of Mouse active Arthus (MAA) reaction activity was determined for an ip dose of 150 mg/kg in mouse; 21-30%; type: functional; details: route intraperitoneal
Cavia porcellus [3] = experiment: Tested in delayed hypersensitivity skin reaction (DHSR) after subcutaneous administration, activity reported as percent inhibition of erythema/induration of lesion; 12/45; type: functional
Mus musculus [4] = experiment: Inhibition of Mouse active Arthus (MAA) reaction activity was determined for peroral dose of 300 mg/kg in mouse; type: functional; details: route oral
Mus musculus [5] = experiment: Inhibition of Mouse Active Arthus reaction following 150 mg/Kg i.p.; 41-60% inhibition.; type: functional; details: Mus musculus, ip
Cavia porcellus [6] = experiment: Tested in delayed hypersensitivity skin reaction (DHSR) after subcutaneous administration, activity reported as percent inhibition of erythema/induration of lesion; 16/52; type: functional
Mus musculus [7] = experiment: Inhibition of Mouse active Arthus (MAA) reaction activity was determined for peroral dose of 300 mg/kg in mouse; 31-40%; type: functional; details: route oral
Mus musculus [8] = experiment: The compound was evaluated for the mouse active Arthus (MAA) reaction activity expressed as inhibitory dose after ip administration; type: functional; details: read-out: ID50 (the source's name)
In short: (§1)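 CD-1 mice were sensitized ip with a 1:1 Freund's complete adjuvant emulsion containing BSA in saline, 5 weeks before challenge. Compound was suspended in 1% Na CMC in pyrogen-free saline and given as one ip or oral dose 1 h before skin challenge with BSA. Screening doses were 150 mg/kg ip and 300 mg/kg po, with some at 75 or 50 mg/kg ip. Lesions were excised 3.5 h after challenge and weighed against controls.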

Cavia porcellus [9] = experiment: Tested in delayed hypersensitivity skin reaction (DHSR) after subcutaneous administration, activity reported as percent inhibition of erythema/induration of lesion; 1/20; type: functional
Mus musculus [10] = experiment: Mouse active Arthus (MAA) reaction activity was determined for an ip dose of 150 mg/kg in mouse; 31-40%; type: functional; details: route intraperitoneal
[11] = Acute toxicity as LD50 value was determined in mice administered orally; type: organism-based; details: mouse, in vivo, po
Cavia porcellus [12] = experiment: Tested in delayed hypersensitivity skin reaction (DHSR) after subcutaneous administration, activity reported as percent inhibition of erythema/induration of lesion; 24/41; type: functional
In short: (§2)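 Male Hartley guinea pigs were sensitized with Mycobacterium tuberculosis in Freund's incomplete adjuvant, injected into each hind footpad and subcutaneously at the neck. After 3 weeks, 1.2 μg PPD was given intradermally. Compound in sesame oil was given sc, 3 animals per group, 30 min before and 5 h after PPD; screening dose 50 mg/kg.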

Mus musculus [13] = experiment: Mouse active Arthus (MAA) reaction activity was determined for an ip dose of 150 mg/kg in mouse; type: functional; details: route intraperitoneal
[14] = Acute toxicity as LD50 value was determined in mice administered intraperitoneally; type: organism-based; details: mouse, in vivo, ip
[15] = Therapeutic ratio was determined for intraperitoneal administration; type: ADME; details: ip; read-out: TR
Mus musculus [16] = experiment: Inhibition of Mouse active Arthus (MAA) reaction activity was determined for peroral dose of 300 mg/kg in mouse; 41-60%; type: functional; details: route oral
[17] = Therapeutic ratio was determined for peroral administration; details: po; read-out: TR
Mus musculus [18] = experiment: The compound was evaluated for the mouse active Arthus (MAA) reaction activity expressed as inhibitory dose after oral administration; type: functional; details: read-out: ID50 (the source's name); in short: as §1
[19] = The acute toxicity as LD50 value was determined in mice for intraperitoneally administration; type: organism-based; details: mouse, in vivo, ip
Rattus norvegicus [20] = experiment: Adjuvant-induced arthritis was determined for a dose of 150 mg/kg administered orally; details: po
Rattus norvegicus [21] = experiment: Carrageenan-induced edema was determined after oral administration of a dose of; details: read-out: ID50 (the source's name)
Rattus norvegicus [22] = experiment: Adjuvant-induced arthritis was determined for a dose of 75 mg/kg intraperitoneal administration; details: ip
Mus musculus [23] = experiment: Mouse active Arthus (MAA) reaction activity was determined for an oral dose of 300 mg/kg administration in mouse; 21-30%; type: functional
Rattus norvegicus [24] = experiment: Carrageenan-induced edema was determined after intraperitoneal administration; details: ip, read-out: ID50 (the source's name)
Rattus norvegicus [25] = experiment: Adjuvant-induced arthritis was determined for a dose of 75 mg/kg oral administration
Rattus norvegicus [26] = experiment: Adjuvant-induced arthritis was determined for a dose of 150 mg/kg administered intraperitoneally; details: ip
Cavia porcellus [27] = experiment: Delayed hypersensitivity skin reaction (DHSR) activity was determined after a dose of 50 mg/kg; 6/15
Cavia porcellus [28] = experiment: Tested in delayed hypersensitivity skin reaction (DHSR) after subcutaneous administration, activity reported as percent inhibition of erythema/induration of lesion; 5/18; type: functional; in short: as §2
Cavia porcellus [29] = experiment: Tested in delayed hypersensitivity skin reaction (DHSR) after subcutaneous administration, activity reported as percent inhibition of erythema/induration of lesion; 10/8; type: functional
Mus musculus [30] = experiment: The compound was evaluated for the mouse active Arthus (MAA) reaction activity for an ip screening dose of 75 mg/kg in mouse; 31-40%; type: functional; details: route intraperitoneal; in short: as §1

COc1ccc2cc([C@H](C)C(=O)O)ccc2c1 [NAPROXEN]
ED50 (Mus musculus [1]): 411 mg/kg

CCCN1N=C2/C(=C/c3ccccc3)C[S+]([O-])CC2C1c1ccccc1 (single isomer, unassigned; isomer A)
inhibition in vivo at 150 mg/kg (Mus musculus [2]): 21%

CCCN1N=C2/C(=C/c3ccc(OC)cc3)CSCC2C1c1ccc(OC)cc1 (configuration not stated)
Activity (Cavia porcellus [3]): 12
inhibition in vivo at 300 mg/kg (Mus musculus [4]): < 20%
inhibition in vivo at 150 mg/kg (Mus musculus [5]): 41%

Cc1ccc(/C=C2\CSCC3C2=NN(CCCN2CCN(C)CC2)C3c2ccc(C)cc2)cc1.O=C(O)/C=C\C(=O)O (configuration not stated)
Activity (Cavia porcellus [6]): 16
inhibition in vivo at 300 mg/kg (Mus musculus [7]): 31%
inhibition in vivo at 150 mg/kg (Mus musculus [5]): 41%
ED50 (Mus musculus [8]): 58 mg/kg

CCCn1nc(-c2ccc(Cl)cc2)c2c1/C(=C/c1ccc(Cl)cc1)CSC2
inhibition in vivo at 150 mg/kg (Mus musculus [5]): 41%

O=C(c1ccc(Cl)cc1)N1N=C2/C(=C/c3ccccc3)CS(=O)(=O)CC2C1c1ccccc1 (configuration not stated)
Activity (Cavia porcellus [9]): 1
inhibition in vivo at 150 mg/kg (Mus musculus [10]): 31%

Cc1ccccc1/C=C1\CSCC2C1=NN(CCCN1CCN(C)CC1)C2c1ccccc1C.O=C(O)/C=C\C(=O)O (configuration not stated)
LD50 [11]: > 1200 mg/kg
Activity (Cavia porcellus [12]): 24
inhibition in vivo at 150 mg/kg (Mus musculus [13]): > 60%
LD50 [14]: 170 mg/kg
selectivity ratio [15]: 5.7
inhibition in vivo at 300 mg/kg (Mus musculus [16]): 41%
selectivity ratio [17]: > 5.3
ED50 (Mus musculus [18]): 225 mg/kg
ED50 (Mus musculus [8]): 30 mg/kg

CC(=O)N1N=C2/C(=C/c3cccc(C(F)(F)F)c3)CS(=O)(=O)CC2C1c1cccc(C(F)(F)F)c1 (configuration not stated)
LD50 [19]: > 4000 mg/kg
LD50 [11]: > 7200 mg/kg
inhibition in vivo at 150 mg/kg (Rattus norvegicus [20]): 7%
ED50 (Rattus norvegicus [21]): > 200 mg/kg
inhibition in vivo at 75 mg/kg (Rattus norvegicus [22]): 22%
inhibition in vivo at 300 mg/kg (Mus musculus [23]): 21%
ED50 (Rattus norvegicus [24]): > 150 mg/kg
inhibition in vivo at 75 mg/kg (Rattus norvegicus [25]): 0%
LD50 [14]: > 3200 mg/kg
selectivity ratio [15]: 24
ED50 (Mus musculus [18]): > 600 mg/kg
inhibition in vivo at 150 mg/kg (Rattus norvegicus [26]): 31%
inhibition in vivo at 150 mg/kg (Mus musculus [5]): 41%
ED50 (Mus musculus [8]): 112 mg/kg
Activity (Cavia porcellus [27]): 6

CCCN1N=C2/C(=C/c3ccccc3)CN(C)CC2C1c1ccccc1 (configuration not stated)
Activity (Cavia porcellus [28]): 5
inhibition in vivo at 150 mg/kg (Mus musculus [5]): 41%

COc1ccc2c(c1)c(CC(=O)O)c(C)n2C(=O)c1ccc(Cl)cc1 [INDOMETHACIN]
selectivity ratio [17]: 0.04
ED50 (Mus musculus [1]): 517 mg/kg

COc1ccc(/C=C2\CS(=O)(=O)CC3C2=NN(CCCN2CCN(C)CC2)C3c2ccc(OC)cc2)cc1 (configuration not stated)
Activity (Cavia porcellus [29]): 10
inhibition in vivo at 75 mg/kg (Mus musculus [30]): 31%
